The test has as its target Human immunodeficiency virus type 1 reverse transcriptase (Human immunodeficiency virus 1, UniProt Q72547). Put plainly: Inhibition of HIV-1 reverse transcriptase. In a few lines: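 Antiviral activity measured in cells infected with the HIV-1-based vector pNLNgoMI/R-E. The vector expresses the murine cell-surface marker gene hsa from the nef reading frame, so vector-infected cells can be identified by that marker. Results are reported as EC50.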

For 22 compounds, EC50 results are on record in ChEMBL document CHEMBL1145980, “Molecular modeling calculations of HIV-1 reverse transcriptase nonnucleoside inhibitors: correlation of binding energy with biological activity for novel 2-aryl-substituted benzimidazole analogues” (J Med Chem, 2003).

For the compound `Nc1cccc2c1nc(-c1c(F)cccc1F)n2Cc1c(F)cccc1F`, the midpoint of the response, the EC50, lay at 530 nM. Turning to `NC(=O)c1cccc2c1nc(-c1c(F)cccc1F)n2Cc1c(F)cccc1F`, it took 370 nM to reach a half-maximal effect (EC50). The compound `Fc1cccc(F)c1Cn1c(-c2c(F)cccc2F)nc2c(Br)cccc21` returned an EC50 of 370 nM. With `O=[N+]([O-])c1cccc2c1nc(-c1c(F)cccc1F)n2Cc1c(F)cccc1F` the figure was 450 nM; with `CC(=O)N(C)c1cccc2c1nc(-c1c(F)cccc1F)n2Cc1c(F)cccc1F`, 40 nM. To `Fc1cccc(F)c1Cn1c(-c2c(F)cccc2F)nc2c(Cl)cccc21` belongs 400 nM. With `N#CCc1cccc2c1nc(-c1c(F)cccc1F)n2Cc1c(F)cccc1F` the figure was 60 nM; with `COc1cccc(F)c1-c1nc2c(N)cccc2n1Cc1c(F)cccc1F`, 2710 nM. `Fc1cccc(F)c1Cn1c(-c2ccccc2)nc2ccccc21` gave an EC50 of 6060 nM.

`CC(=O)Nc1cccc2c1nc(-c1c(F)cccc1F)n2Cc1c(F)cccc1F`: the midpoint of the response, the EC50, lay at 1650 nM. With `Cc1cccc2c1nc(-c1c(F)cccc1F)n2Cc1ccccc1` the figure was 750 nM. `Fc1cccc(F)c1Cn1c(-c2c(F)cccc2F)nc2c(CCl)cccc21`: the EC50 was found to be 160 nM. To `COc1cccc2c1nc(-c1c(F)cccc1F)n2Cc1c(F)cccc1F` belongs 80 nM. With `Cc1cccc2c1nc(-c1c(F)cccc1F)n2Cc1c(F)cccc1F` the figure was 440 nM; with `[N-]=[N+]=NCc1cccc2c1nc(-c1c(F)cccc1F)n2Cc1c(F)cccc1F`, 45 nM; with `NCc1cccc2c1nc(-c1c(F)cccc1F)n2Cc1c(F)cccc1F`, 1360 nM. With `CNc1cccc2c1nc(-c1c(F)cccc1F)n2Cc1c(F)cccc1F` the figure was 2400 nM; with `Fc1cccc(F)c1Cn1c(-c2c(F)cccc2F)nc2ccccc21`, 1700 nM. As for `O=Cc1cccc2c1nc(-c1c(F)cccc1F)n2Cc1c(F)cccc1F`, the EC50 came to 100 nM.

The compound `CC(=O)OCc1cccc2c1nc(-c1c(F)cccc1F)n2Cc1c(F)cccc1F` displayed an EC50 of 60 nM. Turning to `OCc1cccc2c1nc(-c1c(F)cccc1F)n2Cc1c(F)cccc1F`, the EC50 turned out to be 50 nM.

In turn, `CCc1cccc2c1nc(-c1c(F)cccc1F)n2Cc1c(F)cccc1F` displayed a half-maximal effective concentration (EC50) of 820 nM.

The term EC50 denotes the midpoint of the concentration-response curve. Read a high EC50 as a less potent agent.
